Screening results deposited in PubChem by The Scripps Research Institute Molecular Screening Center.
5HT1E antag: 5-HT1E receptor antagonists, primary screen, cell-based, HTS; AID 571, 2007; hit rate 0.99% among 65,000; CHO 5-HT1E Ga15 NFAT-bla reporter, FRET, antagonist; inhibition, % at 6 µM;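 active = inhibition above a set limit, the mean inhibition across every tested compound plus 3 SD, cut at about 29% in these data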;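 also: signal is the 460 over 535 nm emission ratio of beta-lactamase substrate; 0% = agonist plus DMSO wells and 100% = wells without agonist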
Target sequence (P28566 whole entry, looked up): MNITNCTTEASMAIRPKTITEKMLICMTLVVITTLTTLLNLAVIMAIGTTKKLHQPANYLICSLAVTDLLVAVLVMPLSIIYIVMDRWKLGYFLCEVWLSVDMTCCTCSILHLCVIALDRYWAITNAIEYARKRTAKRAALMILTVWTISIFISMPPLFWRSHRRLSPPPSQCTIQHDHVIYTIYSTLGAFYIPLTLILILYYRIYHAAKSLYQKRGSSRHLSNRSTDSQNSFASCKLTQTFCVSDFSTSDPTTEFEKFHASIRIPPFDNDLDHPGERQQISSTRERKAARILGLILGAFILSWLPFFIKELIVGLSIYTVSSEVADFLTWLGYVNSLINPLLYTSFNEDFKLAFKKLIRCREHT
S1P1 ag pot: S1P1 agonists and agonism potentiators, primary screen, cell-based, primary and confirmation screens, CRE-bla reporter; Sphingosine 1-phosphate receptor 1 (Homo sapiens), P21453; S1P1 CRE-bla cells, forskolin, beta-lactamase FRET, potentiator mode; S1P1 agonist co-added at EC20, 2 nM; 100% = saturating reference agonist, 0% = basal; activation, % at 9.5 µM; hit rate 0.57% among 56,000; AID 449, 2006;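 active = activation above a cutoff set at the mean activation of all tested compounds plus 3 SD, cut at about 54% in these data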;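 also: forskolin at 4 µM as EC80 and the EC20 agonist is SEW2871; 100% = SEW2871 at its EC100 plus forskolin at EC80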
5-HT1A blocker: human 5-HT1a receptor antagonists, primary screen, cell-based, CHO, Ga15 NFAT-bla reporter; 5-hydroxytryptamine receptor 1A (Homo sapiens), P08908; CHO 5-HT1a Ga15 NFAT-bla reporter, antagonist mode; inhibition, % at 10 µM; hit rate 0.68% among 62,000;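 active = inhibition above the mean of all tested compounds plus 3 SD, cut at about 43% in these data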;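 also: receptor stimulated by 5-CT agonist at 100 nM near EC80; beta-lactamase reporter measured by ratiometric fluorescence of a cleavable substrate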
S1P3 agonist: human S1P3 receptor agonists, primary screen, cell-based, primary and confirmation, NFAT-BLA reporter | activation, % at 4.5 µM | AID 373, 2006 | S1P3 NFAT-BLA reporter cells, agonism, FRET ratio; relative to 1 µM S1P, basal subtracted | Sphingosine 1-phosphate receptor 3 (Homo sapiens), Q99500 | hit rate 0.1% among 60,000;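 active = activation above the screen-wide mean plus 3 SD, cut at about 4.5% in these data, passing the limit was not always enough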
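Measure – % activation relative to 1 µM S1P (100%), per plate · System – stable CHO line with human S1P3, Gα16, NFAT-BLA reporter · Timing – cells plated overnight, compound 4 h 37 °C, substrate 2 h RT · Technique – fluorescent BLA substrate, ex 405 nm, em 460/535 nm ratio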
5HT1a ag: human 5-HT1a receptor agonists, primary screen, cell-based, CHO, Ga15 NFAT-bla reporter; 5-hydroxytryptamine receptor 1A (Homo sapiens), P08908; CHO 5-HT1a Ga15 NFAT-bla reporter, FRET ratio; 0% basal, 100% maximal reference agonist; activation, % at 10 µM; hit rate 0.56% among 65,000;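 active = activation above the screen-wide mean activation plus 3 SD, cut at about 19% in these data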;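 also: 0% = DMSO wells and 100% = 5-CT at EC100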
5HT1E ag: 5-HT1E receptor agonists, primary screen, cell-based, HTS. 5-hydroxytryptamine receptor 1E (Homo sapiens), P28566. CHO 5-HT1E Ga15 NFAT-bla reporter, FRET; 0% DMSO wells, 100% control agonist wells. activation, % at 6 µM. hit rate 0.69% among 65,000;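 active = activation above a set limit, the screen-wide mean activation plus 3 SD, cut at about 8.5% in these data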;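 also: 100% = positive control agonist at 1 µM giving full maximal response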
An asterisk follows results filed as active; / = not tested or not shown. Shown are actives, neighbours in structure and some others; about 3% of the full set was active somewhere.

SMILES	5HT1E antag	S1P1 ag pot	5-HT1A blocker	S1P3 agonist	5HT1a ag	5HT1E ag
CC(=O)NCc1ccc(C(=O)CSc2nnc(-c3ccncc3)n2Cc2ccccc2)o1	0.6	-15.1	-2.3	1.0	0.4	11.7*
Brc1ccccc1C1=Nn2c(nnc2-c2ccccc2)SC1	32.8*	6.1	32.7	-0.2	-1.9	-0.9
O=C(Oc1ccc2ccccc2c1)c1ccco1	-7.7	-20.8	-11.2	-0.1	-2.1	0.8
Cn1nnnc1Sc1ncnc2scc(-c3ccc(F)cc3)c12	47.6*	-4.0	33.7	-0.9	0.5	0.2
CN(C)c1ccc(NC(=O)c2ccc(COc3cccc(Cl)c3)o2)cc1	-6.8	/	-10.2	/	-2.5	-0.4
O=C(Cc1ccccc1)Nc1ccc(NC(=O)c2ccco2)nc1	13.0	-12.3	1.1	-0.2	-4.5	-0.4
COc1ccc(-c2nc(-c3ccc(NC(=O)c4ccncc4)cc3)no2)cc1OC	28.8*	122.7*	42.7*	-0.4	-0.4	1.2
CCCCC(c1nnnn1C1CCCC1)N1CCN(C2CCCCC2)CC1 (centres undefined)	4.9	-4.8	50.2*	-0.2	-0.8	-0.2
CCOc1cccc(-c2nnc3sc(COc4ccccc4)nn23)c1	-9.9	13.6	/	0.5	-0.5	-1.3
O=C(c1cccc(C(=O)N2CCN(c3ccccc3F)CC2)c1)N1CCN(c2ccccc2F)CC1	-4.7	/	2.6	-0.3	1.2	0.1
Cc1cc(N2CCOCC2)nc(NCc2ccccc2)n1	32.6*	58.9*	3.6	-2.2	-3.7	-0.1
COc1ccc(N2C(=O)C3CCCN3C2c2cccc(Br)c2)cc1 (centres undefined)	-5.1	-6.1	-6.9	1.1	-0.4	-0.2
O=C(CSc1nc2ccccc2s1)Nc1ncccn1	-6.8	-22.2	-0.3	-0.9	-1.9	1.1
Cc1cc(=O)oc2cc(OCC(O)CN3CCN(c4ccccc4)CC3)ccc12 (centres undefined)	1.6	10.6	45.9*	-1.1	10.0	1.0
O=C1CCC(=O)N1CN(Cc1ccco1)CN1C(=O)CCC1=O	8.6	-21.5	/	-0.7	-0.8	-0.3
CC(C)CC(c1nnnn1CC1CCCO1)N1CCN(c2nc3ccccc3s2)CC1 (centres undefined)	-10.2	-19.0	2.7	-0.4	-4.6	0.5
Cc1ccccc1S(=O)(=O)Cc1ccc(C(=O)N2CC(C)CC(C)C2)o1 (centres undefined)	-2.0	-3.5	-1.4	0.5	-0.6	0.7
Cc1cccc(-n2ncc3c(NCc4ccccc4)ncnc32)c1	26.3	18.4	10.6	0.2	1.0	0.1
Brc1ccc2ncnc(Nc3ccc(N4CCOCC4)cc3)c2c1	15.0	60.9*	6.6	-0.8	-0.1	1.5
COc1ccc(Cc2nc(-c3ccc(-n4cccc4)cc3)no2)cc1OC	2.9	66.3*	0.2	-0.6	2.0	1.3
CNc1nc(SCc2ccccc2)nc(N2CCOCC2)n1	33.1*	-32.2	-0.4	0.3	-6.7	0.1
Cc1ccc(OCCn2c(NC(=O)c3ccco3)nc3ccccc32)cc1	4.7	-8.7	39.1	-1.5	-2.5	0.6
N=c1n(Cc2ccccc2)c2ccccc2n1CC(O)COc1ccccc1 (centres undefined)	4.6	-15.3	22.0	-0.7	19.7*	-0.5
CCSc1nnc(NC(=O)CSc2nc3c(c(=O)n2-c2ccccc2OC)SCC3)s1	-1.4	-13.8	5.3	-0.6	1.3	-0.7
CNC(=O)CN(C1CCCCC1)S(=O)(=O)c1ccc(F)cc1	-2.7	-4.9	4.2	0.1	42.4*	0.9
SMILES	5HT1E antag	S1P1 ag pot	5-HT1A blocker	S1P3 agonist	5HT1a ag	5HT1E ag
CCCC(c1nnnn1C1CCCCC1)N1CCN(c2ncccn2)CC1 (centres undefined)	1.7	-0.3	8.1	-1.1	0.9	-0.1
O=C1NCCN1Cc1cccc(Cl)c1	-3.3	-1.2	4.9	0.2	28.3*	0.2
CCOC(=O)c1cnc2ccc(Br)cc2c1NCC(C)O (centres undefined)	3.1	-31.9	-5.3	0.0	-1.3	-0.8
Cc1nc2nc(SCC(=O)N3CCOCC3)nn2c(C)c1Cc1ccccc1	0.2	/	-2.4	/	0.9	-0.1
COC(=O)c1c(NC(=O)c2nc3ncccn3n2)sc(C(=O)N(C)C)c1C	23.0	14.1	1.4	0.4	-2.9	-0.8
CN(C)c1ccnc(NCc2ccccc2)c1C#N	10.4	0.6	10.4	-0.5	20.3*	0.0
CCOC(=O)CS(=O)(=O)c1nc(-c2ccc(F)cc2)cc(C(F)(F)F)n1	81.8*	-34.3	102.5*	-2.2	-10.0	3.3
Cc1nc2ccc(NC(=O)N3CCN(c4ccccn4)CC3)cc2s1	-6.5	-9.2	-23.3	0.5	-2.9	1.1
CCCCn1c(=N)n(CC(O)COc2ccccc2)c2ccccc21 (centres undefined)	16.8	0.9	54.4*	-0.9	-4.4	-1.4
CCn1cc(C(=O)NCc2ccc3c(c2)OCO3)c(=O)c2ccc(C)nc21	-4.3	-2.6	4.1	-0.2	-3.0	-1.7
CCS(=O)(=O)CCSc1nc2ccccc2o1	-1.5	/	-9.0	0.3	-0.4	1.0
O=C(CSc1nnc(-c2c[nH]c3ccccc23)o1)N(Cc1ccccc1)c1ccc(F)cc1	-9.7	106.8*	23.6	5.4	0.8	0.1
CC1CC(C)(C)Nc2ccc(OC(=O)c3ccco3)cc21 (centres undefined)	40.1*	68.5	50.7*	-1.0	-4.4	1.3
COc1ccc(N2CCCn3c2nc2c3c(=O)n(Cc3ccccc3F)c(=O)n2C)cc1	4.9	/	-6.2	/	2.0	0.4
Cc1cccc(-c2cc3nc4c(c(N5CCCC(O)C5)n3n2)CCC4)c1 (centres undefined)	49.8*	-8.2	20.4	-0.7	-1.7	0.2
Cc1cccc(NC(=O)CCNS(=O)(=O)c2cccc3nsnc23)c1	-6.1	/	-5.2	/	0.1	38.2*
O=C(CN(Cc1cccs1)C(=O)CSc1nnc(COc2ccccc2)o1)NC1CCCC1	-3.7	-22.4	8.4	-0.8	-1.5	0.6
CC(=O)Nc1cccc(NC(=O)C2CCCN2C(=O)Nc2cccc(F)c2)c1 (centres undefined)	-4.5	17.3	9.2	-0.4	-1.2	1.1
COc1cccc(C(=O)Nc2ccc(C(=O)O)cc2)c1	5.2	-16.7	1.7	-0.5	-2.1	0.0
